Paper PMC2975463 (Biochemistry, 2009)
“Also recorded” adds a separate entry of the source. Where two headings read alike, the source gives them in different places. Each block holds one compound with its values, some of them ahead of it.

Legend:
[1] = Oxidation; format: in vitro ADME, rat; details: for enzymatic oxidation in rat liver cytosol: result in words
How it was run: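 Rat liver cytosol (5 mg/mL) with varied base-adduct concentrations and 0.4% DMSO, prewarmed 5 min at 37 °C, then started with substrate. Etheno-guanine bases: 0.1 M NaOH stocks, 0.8 M potassium phosphate pH 7.6, extracts in 0.1 M NaOH, HPLC-UV at 285 nm. Heptanone base: DMSO stock, room-temperature setup, UV at 300 nm. Km and vmax came from nonlinear one-site binding fits.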

[2] = Glycolytic cleavage of 2′-deoxynucleoside adducts in rat liver cytosol; format: in vitro ADME; details: result in words
How it was run: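 Reactions (ice-prepared) contained 5 mg/mL rat liver cytosol, varied adduct concentrations, 0.4% DMSO and 0.1 M potassium phosphate pH 7.4. One etheno-deoxyadenosine adduct was also run in 0.1 M Tris-HCl pH 7.4 without inorganic phosphate. After 5 min at 37 °C, substrate was added to start. Ice-cold methanol stopped reactions; samples were centrifuged at 200000g for 30 min. Supernatants went to reversed-phase HPLC-UV for base formation.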

[3] = target: Bovine XO from buttermilk (Bos taurus, UniProt P80457); assay: Oxidation of 1,N^2-ε-Gua with purified XO; format: biochemical; details: for oxidation by purified bovine XO: result in words
[4] = oxidation in rat liver cytosol; cited from earlier work
[5] = target: T1, purine nucleoside phosphorylase (PNP) (Homo sapiens, UniProt P00491); assay: Incubations of 1,N^6-ε-dA and dIno with purified human PNP; format: biochemical; details: dIno versus 1,N^6-ε-dA
T1 sequence (P00491 1-289): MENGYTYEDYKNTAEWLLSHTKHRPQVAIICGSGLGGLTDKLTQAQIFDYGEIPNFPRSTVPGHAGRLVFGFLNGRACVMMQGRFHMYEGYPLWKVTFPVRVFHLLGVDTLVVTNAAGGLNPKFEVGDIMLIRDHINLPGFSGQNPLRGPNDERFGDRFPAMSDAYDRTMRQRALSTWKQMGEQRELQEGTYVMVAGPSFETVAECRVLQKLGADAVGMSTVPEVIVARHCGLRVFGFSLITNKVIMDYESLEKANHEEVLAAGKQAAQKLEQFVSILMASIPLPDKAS

[6] = target: T2, xanthine oxidoreductase (XOR) (Rattus norvegicus, UniProt P22985); assay: Effect of XOR and AO inhibitors on 1,N^2-ε-Gua oxidation in rat liver cytosol; format: biochemical; details: result in words
How it was run: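 Rat liver cytosol (5 mg/mL final) in 0.8 M potassium phosphate (pH 7.6) with 0.4% DMSO. Substrate stock was in 0.1 M NaOH; 84 μM substrate was used with increasing inhibitor concentrations. Mixes were prepared on ice, equilibrated 5 min at 37 °C, and started by adding substrate. Extracts were taken up in 0.1 M NaOH for reversed-phase HPLC-UV (285 nm). IC50 was fitted by nonlinear regression (one-site competition).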

[7] = target: T2, xanthine oxidoreductase (XOR); format: biochemical; details: co-incubation in rat liver cytosol, result in words
How it was run: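 Rat liver cytosol (5 mg/mL final) in 0.1 M potassium phosphate (pH 7.4) with 0.4% DMSO, co-incubated with inhibitors. Substrate stock was in DMSO, and mixes were prepared at room temperature. Reactions were equilibrated 5 min at 37 °C and started by adding substrate. Extracts were dissolved in methanol for C18 HPLC (formic acid water/methanol gradient) with UV at 300 nm.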

Bovine XO from buttermilk, sequence (P80457 whole entry): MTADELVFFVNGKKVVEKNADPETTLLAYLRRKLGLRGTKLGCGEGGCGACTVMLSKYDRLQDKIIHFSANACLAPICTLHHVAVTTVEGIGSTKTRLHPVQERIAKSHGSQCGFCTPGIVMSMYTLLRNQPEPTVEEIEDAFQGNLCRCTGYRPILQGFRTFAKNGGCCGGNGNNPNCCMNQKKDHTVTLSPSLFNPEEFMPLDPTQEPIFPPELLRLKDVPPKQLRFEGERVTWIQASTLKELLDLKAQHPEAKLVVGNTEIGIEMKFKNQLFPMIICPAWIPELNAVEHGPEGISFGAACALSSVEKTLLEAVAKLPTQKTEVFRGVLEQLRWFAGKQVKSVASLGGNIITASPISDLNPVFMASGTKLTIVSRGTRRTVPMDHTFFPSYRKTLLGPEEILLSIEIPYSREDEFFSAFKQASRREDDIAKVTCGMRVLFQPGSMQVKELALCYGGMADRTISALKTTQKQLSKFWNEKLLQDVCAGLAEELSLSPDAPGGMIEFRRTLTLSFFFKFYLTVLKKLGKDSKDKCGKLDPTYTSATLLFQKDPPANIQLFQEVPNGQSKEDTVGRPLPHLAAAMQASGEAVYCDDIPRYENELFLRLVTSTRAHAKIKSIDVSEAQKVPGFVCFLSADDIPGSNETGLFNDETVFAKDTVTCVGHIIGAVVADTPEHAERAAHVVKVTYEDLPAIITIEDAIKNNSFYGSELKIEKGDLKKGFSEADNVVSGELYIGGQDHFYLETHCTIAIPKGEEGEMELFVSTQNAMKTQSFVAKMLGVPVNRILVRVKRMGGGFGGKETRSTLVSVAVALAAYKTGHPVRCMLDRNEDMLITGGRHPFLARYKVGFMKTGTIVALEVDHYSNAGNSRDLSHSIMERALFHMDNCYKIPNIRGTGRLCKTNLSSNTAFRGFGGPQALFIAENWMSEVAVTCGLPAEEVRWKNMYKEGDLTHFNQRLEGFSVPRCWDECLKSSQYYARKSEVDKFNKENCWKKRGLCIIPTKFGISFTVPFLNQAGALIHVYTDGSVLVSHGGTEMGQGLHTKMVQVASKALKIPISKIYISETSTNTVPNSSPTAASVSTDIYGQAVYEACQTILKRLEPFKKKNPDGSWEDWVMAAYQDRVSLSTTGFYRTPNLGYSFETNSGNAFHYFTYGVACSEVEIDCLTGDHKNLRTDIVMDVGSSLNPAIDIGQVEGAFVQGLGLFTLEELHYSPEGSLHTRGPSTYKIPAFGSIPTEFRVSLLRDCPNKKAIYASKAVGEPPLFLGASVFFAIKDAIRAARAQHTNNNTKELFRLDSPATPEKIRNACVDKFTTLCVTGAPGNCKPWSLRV
T2 sequence (P22985 whole entry): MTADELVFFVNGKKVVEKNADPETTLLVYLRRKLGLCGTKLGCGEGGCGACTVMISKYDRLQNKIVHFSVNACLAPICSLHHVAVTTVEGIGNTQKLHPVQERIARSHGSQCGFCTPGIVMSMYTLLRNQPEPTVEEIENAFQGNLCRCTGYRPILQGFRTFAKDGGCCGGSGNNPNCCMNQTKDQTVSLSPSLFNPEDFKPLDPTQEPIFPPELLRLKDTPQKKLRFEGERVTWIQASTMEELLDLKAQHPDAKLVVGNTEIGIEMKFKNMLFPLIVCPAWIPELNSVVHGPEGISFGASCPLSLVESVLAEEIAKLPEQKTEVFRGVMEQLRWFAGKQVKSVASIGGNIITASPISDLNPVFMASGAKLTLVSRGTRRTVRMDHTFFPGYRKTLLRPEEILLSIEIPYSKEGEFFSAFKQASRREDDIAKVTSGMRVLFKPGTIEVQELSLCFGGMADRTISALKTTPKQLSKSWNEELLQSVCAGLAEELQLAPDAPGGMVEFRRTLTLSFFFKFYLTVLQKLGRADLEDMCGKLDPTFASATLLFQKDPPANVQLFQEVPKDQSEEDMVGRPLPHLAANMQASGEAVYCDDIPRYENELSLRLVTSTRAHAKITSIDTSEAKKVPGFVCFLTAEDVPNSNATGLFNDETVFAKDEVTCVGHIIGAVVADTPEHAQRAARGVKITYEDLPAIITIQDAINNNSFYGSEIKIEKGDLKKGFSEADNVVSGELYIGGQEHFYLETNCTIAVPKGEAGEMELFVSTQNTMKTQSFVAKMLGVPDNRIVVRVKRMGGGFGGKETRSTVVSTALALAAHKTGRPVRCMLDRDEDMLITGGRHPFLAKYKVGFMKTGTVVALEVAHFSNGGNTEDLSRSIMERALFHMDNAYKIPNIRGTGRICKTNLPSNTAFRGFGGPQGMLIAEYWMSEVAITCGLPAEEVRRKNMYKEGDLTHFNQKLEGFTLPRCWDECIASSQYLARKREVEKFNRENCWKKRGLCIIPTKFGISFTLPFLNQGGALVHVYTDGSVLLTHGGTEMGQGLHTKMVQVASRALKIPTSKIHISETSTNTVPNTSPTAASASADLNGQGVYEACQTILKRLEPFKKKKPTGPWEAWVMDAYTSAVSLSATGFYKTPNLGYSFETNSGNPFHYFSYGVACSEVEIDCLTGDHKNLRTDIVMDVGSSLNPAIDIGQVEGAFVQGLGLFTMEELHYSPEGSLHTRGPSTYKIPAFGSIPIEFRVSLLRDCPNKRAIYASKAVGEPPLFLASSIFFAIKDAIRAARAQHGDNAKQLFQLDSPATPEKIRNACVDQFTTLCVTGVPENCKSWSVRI

Compound: OC[C@H]1O[C@@H](n2cnc3c2ncn2ccnc32)[C@H](O)[C@@H]1O [1,N^6-ε-adenosine]
glycolytic cleavage in rat liver cytosol [2]: Identical observations

Compound: 1,N^6-ethenoadenine [1,N^6-ε-Ade]
enzymatic oxidation in rat liver cytosol [1]: neither was found to be oxidized

Compound: O=c1c2[nH]cnc2nc2[nH]ccn12 [1,N^2-ε-Gua, 1,N^2-ethenoguanine]
vmax ([1]; oxidation in rat liver cytosol, unit of the text): 105 pmol/min/mg
vmax ([1]; oxidation of substrate in rat liver cytosol, unit of Table 1): 105000 pmol/min/mg
Km ([1]; rat, rat liver cytosol, pH 7.6): 84 µM
enzymatic oxidation in rat liver cytosol [1]: substrates for enzymatic oxidation
vmax ([3]; consumption of 1,N^2-ε-Gua by XOR purified from bovine milk, Figure 3 legend): 10.1 μmol min^−1 (mg of XOR)^−1
vmax ([3]; consumption of 1,N^2-ε-Gua by purified bovine XO): 10.1 μmol min^−1 (mg of XO)^−1
oxidation by purified bovine XO [3]: readily consumed

Compound: O=c1ccn2c(=O)c3[nH]cnc3nc2[nH]1 [6-oxo-M1G]
Km [4]: 210 µM
vmax [4]: 257 nmol/min/mg

Compound: Oc1ncnc2[nH]ncc12 [allopurinol]
inhibition of 1,N^2-ε-Gua metabolite production [6]: inhibited; also recorded: complete inhibition
inhibition of heptanone-1,N^2-ε-Gua oxidation [7]: inhibited oxidation

Compound: O=c1c2[nH]cnc2nc2n1CCCN2 [PGua, 1,N^2-propanoguanine]
enzymatic oxidation in rat liver cytosol [1]: not oxidized

More lines, now with the values ahead:

enzymatic oxidation in rat liver cytosol [1]: substrates for enzymatic oxidation
Compound: 7-(2-oxoheptyl)-1,N^2-ethenoguanine [heptanone-1,N^2-ε-Gua]

enzymatic oxidation in rat liver cytosol [1]: did not result in oxidative metabolism
oxidation by purified bovine XO [3]: did not result in oxidative metabolism
Compound: O=c1nc2[nH]ccn2c2nc[nH]c12 [N^2,3-ε-Gua, N^2,3-ethenoguanine]

efficiency of turnover relative to 1,N^6-ε-dA [5]: approximately 57 fold
Compound: OC[C@H]1O[C@@H](n2cnc3c(O)ncnc32)C[C@@H]1O [dIno, 2′-deoxyinosine]

enzymatic oxidation in rat liver cytosol [1]: neither was found to be oxidized
Compound: 3,N^4-ethenocytosine [3,N^4-ε-Cyt]
